Values after ≈ are worked out from the molar mass of the structure shown.
System: not listed separately
Assay: Aqueous solubility in pH 7.4 phosphate buffer at 120 uM after 24 hrs by HPLC method
Type: physicochemical
Conditions: not given
In the case of `COC(=O)[C@H](Cc1ccccc1)NC(=O)c1ccc2c(c1)/C(=C/c1[nH]c(C)c(C(=O)O)c1C)C(=O)N2`, the solubility at 24 h, 120 µM is reported as 20 µM (≈ 9.75 µg/mL). `Cc1[nH]c(/C=C2\C(=O)Nc3ccc(C(=O)N[C@@H](Cc4ccccc4)C(=O)O)cc32)c(C)c1C(=O)N[C@@H](Cc1ccccc1)C(=O)O` showed a solubility at 24 h, 120 µM of at least 120 µM. `CCOC(=O)c1c(C)[nH]c(/C=C2\C(=O)Nc3ccc(C(=O)N[C@@H](Cc4ccccc4)C(=O)O)cc32)c1C` gave a solubility at 24 h, 120 µM of 20 µM (≈ 10 µg/mL). Compound `CCN(CC)CCNC(=O)c1c(C)[nH]c(/C=C2\C(=O)Nc3ccc(F)cc32)c1C` [SUNITINIB] has a solubility at 24 h, 120 µM of at least 120 µM. `COC(=O)[C@H](Cc1ccccc1)NC(=O)c1c(C)[nH]c(/C=C2\C(=O)Nc3ccc(C(=O)O)cc32)c1C` gave a solubility at 24 h, 120 µM of 100 µM (≈ 48.8 µg/mL). For `COC(=O)[C@H](Cc1ccccc1)NC(=O)c1ccc2c(c1)/C(=C/c1[nH]c(C)c(C(=O)N[C@@H](Cc3ccccc3)C(=O)O)c1C)C(=O)N2`, the solubility at 24 h, 120 µM was 70 µM (≈ 44.4 µg/mL).

System: not listed separately
Assay: Aqueous solubility in pH 5.5 phosphate buffer at 120 uM after 24 hrs by HPLC method
Type: physicochemical
Conditions: phosphate buffer, pH 5.5
With `COC(=O)[C@H](Cc1ccccc1)NC(=O)c1ccc2c(c1)/C(=C/c1[nH]c(C)c(C(=O)O)c1C)C(=O)N2` the solubility at 24 h, 120 µM was under 1 µM. Compound `Cc1[nH]c(/C=C2\C(=O)Nc3ccc(C(=O)N[C@@H](Cc4ccccc4)C(=O)O)cc32)c(C)c1C(=O)N[C@@H](Cc1ccccc1)C(=O)O` has a solubility at 24 h, 120 µM of 110 µM (≈ 68.3 µg/mL). For `CCOC(=O)c1c(C)[nH]c(/C=C2\C(=O)Nc3ccc(C(=O)N[C@@H](Cc4ccccc4)C(=O)O)cc32)c1C`, the solubility at 24 h, 120 µM was under 5 µM. For `CCN(CC)CCNC(=O)c1c(C)[nH]c(/C=C2\C(=O)Nc3ccc(F)cc32)c1C` [SUNITINIB], the solubility at 24 h, 120 µM was at least 120 µM. Work on `COC(=O)[C@H](Cc1ccccc1)NC(=O)c1c(C)[nH]c(/C=C2\C(=O)Nc3ccc(C(=O)O)cc32)c1C` yielded a solubility at 24 h, 120 µM of under 5 µM. For `COC(=O)[C@H](Cc1ccccc1)NC(=O)c1ccc2c(c1)/C(=C/c1[nH]c(C)c(C(=O)N[C@@H](Cc3ccccc3)C(=O)O)c1C)C(=O)N2`, the solubility at 24 h, 120 µM was 30 µM (≈ 19 µg/mL).

System: Receptor-type tyrosine-protein kinase FLT3 (Homo sapiens), P36888 [UNDEFINED MUTATION]
Sequence (P36888 whole entry, looked up, change not shown): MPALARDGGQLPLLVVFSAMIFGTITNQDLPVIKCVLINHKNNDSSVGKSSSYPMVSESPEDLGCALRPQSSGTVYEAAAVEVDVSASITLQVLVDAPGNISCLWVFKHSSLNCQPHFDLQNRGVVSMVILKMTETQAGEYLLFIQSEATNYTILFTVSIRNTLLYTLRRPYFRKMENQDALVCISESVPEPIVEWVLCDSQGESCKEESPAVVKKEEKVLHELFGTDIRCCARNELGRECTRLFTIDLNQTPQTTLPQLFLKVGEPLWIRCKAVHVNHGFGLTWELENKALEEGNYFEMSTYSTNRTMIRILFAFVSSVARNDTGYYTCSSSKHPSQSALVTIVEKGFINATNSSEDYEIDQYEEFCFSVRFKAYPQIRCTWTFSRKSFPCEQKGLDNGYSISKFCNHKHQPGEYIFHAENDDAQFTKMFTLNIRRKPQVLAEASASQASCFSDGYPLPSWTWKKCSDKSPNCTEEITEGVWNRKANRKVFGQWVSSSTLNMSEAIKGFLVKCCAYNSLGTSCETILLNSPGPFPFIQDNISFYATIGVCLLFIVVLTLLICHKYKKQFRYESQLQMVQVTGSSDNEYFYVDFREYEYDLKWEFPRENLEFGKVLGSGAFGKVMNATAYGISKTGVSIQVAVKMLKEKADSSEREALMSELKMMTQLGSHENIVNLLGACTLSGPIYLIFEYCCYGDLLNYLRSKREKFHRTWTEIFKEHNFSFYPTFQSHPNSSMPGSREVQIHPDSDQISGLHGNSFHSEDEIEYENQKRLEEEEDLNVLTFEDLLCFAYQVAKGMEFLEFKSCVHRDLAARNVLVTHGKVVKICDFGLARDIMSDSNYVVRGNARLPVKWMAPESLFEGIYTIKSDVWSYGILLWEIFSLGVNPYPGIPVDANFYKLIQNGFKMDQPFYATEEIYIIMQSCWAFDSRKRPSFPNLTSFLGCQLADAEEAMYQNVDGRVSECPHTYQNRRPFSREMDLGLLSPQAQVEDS
Assay: Inhibition of FLT3 ITD mutant (unknown origin) using TAMRA-Src- tide as substrate at 12.5 uM after 1 hr by fluorescence polarization assay relative to control
Conditions: not given
Method in brief: (§1)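 FLT3-ITD kinase inhibition by fluorescence polarization IMAP assay; each compound tested at 12.5 and 1.25 μM; percent inhibition, average of two parallel measurements.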
In the case of `COC(=O)[C@H](Cc1ccccc1)NC(=O)c1ccc2c(c1)/C(=C/c1[nH]c(C)c(C(=O)O)c1C)C(=O)N2`, the inhibition is reported as 71.6%. In the case of `Cc1[nH]c(/C=C2\C(=O)Nc3ccc(C(=O)N[C@@H](Cc4ccccc4)C(=O)O)cc32)c(C)c1C(=O)N[C@@H](Cc1ccccc1)C(=O)O`, the inhibition is reported as over 100%. In the case of `CCOC(=O)c1c(C)[nH]c(/C=C2\C(=O)Nc3ccc(C(=O)N[C@@H](Cc4ccccc4)C(=O)O)cc32)c1C`, the inhibition is reported as over 100%. For `CCN(CC)CCNC(=O)c1c(C)[nH]c(/C=C2\C(=O)Nc3ccc(F)cc32)c1C` [SUNITINIB], the inhibition was 94.8%. `COC(=O)[C@H](Cc1ccccc1)NC(=O)c1c(C)[nH]c(/C=C2\C(=O)Nc3ccc(C(=O)O)cc32)c1C` gave an inhibition of 98.7%. For `COC(=O)[C@H](Cc1ccccc1)NC(=O)c1ccc2c(c1)/C(=C/c1[nH]c(C)c(C(=O)N[C@@H](Cc3ccccc3)C(=O)O)c1C)C(=O)N2`, the inhibition was over 100%.

System: Receptor-type tyrosine-protein kinase FLT3 (Homo sapiens), P36888 [UNDEFINED MUTATION]
Assay: Inhibition of FLT3 ITD mutant (unknown origin) using TAMRA-Src- tide as substrate at 1.25 uM after 1 hr by fluorescence polarization assay relative to control
Conditions: not given
Method in brief: as §1
Work on `COC(=O)[C@H](Cc1ccccc1)NC(=O)c1ccc2c(c1)/C(=C/c1[nH]c(C)c(C(=O)O)c1C)C(=O)N2` yielded an inhibition of 69%. Compound `Cc1[nH]c(/C=C2\C(=O)Nc3ccc(C(=O)N[C@@H](Cc4ccccc4)C(=O)O)cc32)c(C)c1C(=O)N[C@@H](Cc1ccccc1)C(=O)O` has an inhibition of 98.7%. In the case of `CCOC(=O)c1c(C)[nH]c(/C=C2\C(=O)Nc3ccc(C(=O)N[C@@H](Cc4ccccc4)C(=O)O)cc32)c1C`, the inhibition is reported as 90.9%. Compound `CCN(CC)CCNC(=O)c1c(C)[nH]c(/C=C2\C(=O)Nc3ccc(F)cc32)c1C` [SUNITINIB] has an inhibition of 92.3%. Compound `COC(=O)[C@H](Cc1ccccc1)NC(=O)c1c(C)[nH]c(/C=C2\C(=O)Nc3ccc(C(=O)O)cc32)c1C` has an inhibition of 85.8%. Compound `COC(=O)[C@H](Cc1ccccc1)NC(=O)c1ccc2c(c1)/C(=C/c1[nH]c(C)c(C(=O)N[C@@H](Cc3ccccc3)C(=O)O)c1C)C(=O)N2` has an inhibition of 58.6%.

System: not listed separately
Assay: Dissociation constant, pKa of the compound at 25 to 50 uM by UV spectroscopy
Type: physicochemical
Conditions: not given
Method in brief: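 Carboxyl pKa by automated UV/pH titration with MeOH as co-solvent.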
Compound `COC(=O)[C@H](Cc1ccccc1)NC(=O)c1c(C)[nH]c(/C=C2\C(=O)Nc3ccc(C(=O)O)cc32)c1C` has a pKa at up to 50 µM of 4.61.

System: not listed separately
Assay: Apparent partition coefficient, log P of the compound in n-octanol/aqueous mixture at pH 7.4 after 1 hr by shake flask method
Type: physicochemical
Conditions: not given
In the case of `COC(=O)[C@H](Cc1ccccc1)NC(=O)c1c(C)[nH]c(/C=C2\C(=O)Nc3ccc(C(=O)O)cc32)c1C`, the logD at 1 h is reported as 4.32.

System: not listed separately
Assay: n-Octanol-buffer distribution coefficient, log D of the compound at pH 7.4 after 1 hr by shake flask method
Type: physicochemical
Conditions: not given
`COC(=O)[C@H](Cc1ccccc1)NC(=O)c1c(C)[nH]c(/C=C2\C(=O)Nc3ccc(C(=O)O)cc32)c1C` gave a logD at 1 h of 1.53.

System: not listed separately
Assay: n-Octanol-buffer distribution coefficient, log D of the compound at pH 5.5 after 1 hr by shake flask method
Type: physicochemical
Conditions: not given
Work on `COC(=O)[C@H](Cc1ccccc1)NC(=O)c1c(C)[nH]c(/C=C2\C(=O)Nc3ccc(C(=O)O)cc32)c1C` yielded a logD at 1 h of 3.38.

System: MV4-11
Assay: Antiproliferative activity against human MV4-11 cells after 72 hrs by Celltiter-Glo luminescent cell viability assay
Type: functional, cell-based
Conditions: MV4-11, 72 h
Method in brief: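 MV4-11 leukaemia cells, 72 h proliferation assay, luminescence read-out; IC50 determined from concentration–response.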
Work on `COC(=O)[C@H](Cc1ccccc1)NC(=O)c1ccc2c(c1)/C(=C/c1[nH]c(C)c(C(=O)O)c1C)C(=O)N2` yielded an IC50 of 3.7 µM. Compound `CCN(CC)CCNC(=O)c1c(C)[nH]c(/C=C2\C(=O)Nc3ccc(F)cc32)c1C` [SUNITINIB] has an IC50 of under 0.01 µM. Compound `COC(=O)[C@H](Cc1ccccc1)NC(=O)c1ccc2c(c1)/C(=C/c1[nH]c(C)c(C(=O)N[C@@H](Cc3ccccc3)C(=O)O)c1C)C(=O)N2` has an IC50 of 24.3 µM.

System: not listed separately
Assay: Lipophilicity, chromatographic hydrophobicity index of the compound at pH 7.4 by HPLC method
Type: physicochemical
Conditions: buffer
Method in brief: (§2)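 RP-HPLC with buffer/acetonitrile gradient elution; CHI profile at starting pH 10.5, 7.4, 5.5 and 1.2; values given as average of the compound group.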
`COC(=O)[C@H](Cc1ccccc1)NC(=O)c1ccc2c(c1)/C(=C/c1[nH]c(C)c(C(=O)O)c1C)C(=O)N2` gave a CHI of 56. With `Cc1[nH]c(/C=C2\C(=O)Nc3ccc(C(=O)N[C@@H](Cc4ccccc4)C(=O)O)cc32)c(C)c1C(=O)N[C@@H](Cc1ccccc1)C(=O)O` the CHI was 39. `CCOC(=O)c1c(C)[nH]c(/C=C2\C(=O)Nc3ccc(C(=O)N[C@@H](Cc4ccccc4)C(=O)O)cc32)c1C` showed a CHI of 60. For `CCN(CC)CCNC(=O)c1c(C)[nH]c(/C=C2\C(=O)Nc3ccc(F)cc32)c1C` [SUNITINIB], the CHI was 57. For `COC(=O)[C@H](Cc1ccccc1)NC(=O)c1c(C)[nH]c(/C=C2\C(=O)Nc3ccc(C(=O)O)cc32)c1C`, the CHI was 52. Compound `COC(=O)[C@H](Cc1ccccc1)NC(=O)c1ccc2c(c1)/C(=C/c1[nH]c(C)c(C(=O)N[C@@H](Cc3ccccc3)C(=O)O)c1C)C(=O)N2` has a CHI of 59.

System: not listed separately
Assay: Lipophilicity, chromatographic hydrophobicity index of the compound at pH 5.5 by HPLC method
Type: physicochemical
Conditions: buffer
Method in brief: as §2
`COC(=O)[C@H](Cc1ccccc1)NC(=O)c1ccc2c(c1)/C(=C/c1[nH]c(C)c(C(=O)O)c1C)C(=O)N2` showed a CHI of 68. For `Cc1[nH]c(/C=C2\C(=O)Nc3ccc(C(=O)N[C@@H](Cc4ccccc4)C(=O)O)cc32)c(C)c1C(=O)N[C@@H](Cc1ccccc1)C(=O)O`, the CHI was 40. With `CCOC(=O)c1c(C)[nH]c(/C=C2\C(=O)Nc3ccc(C(=O)N[C@@H](Cc4ccccc4)C(=O)O)cc32)c1C` the CHI was 61. `CCN(CC)CCNC(=O)c1c(C)[nH]c(/C=C2\C(=O)Nc3ccc(F)cc32)c1C` [SUNITINIB] gave a CHI of 55. In the case of `COC(=O)[C@H](Cc1ccccc1)NC(=O)c1c(C)[nH]c(/C=C2\C(=O)Nc3ccc(C(=O)O)cc32)c1C`, the CHI is reported as 59. `COC(=O)[C@H](Cc1ccccc1)NC(=O)c1ccc2c(c1)/C(=C/c1[nH]c(C)c(C(=O)N[C@@H](Cc3ccccc3)C(=O)O)c1C)C(=O)N2` gave a CHI of 60.

System: not listed separately
Assay: Lipophilicity, chromatographic hydrophobicity index of the compound at pH 1.2 by HPLC method
Type: physicochemical
Conditions: buffer
Method in brief: as §2
`COC(=O)[C@H](Cc1ccccc1)NC(=O)c1ccc2c(c1)/C(=C/c1[nH]c(C)c(C(=O)O)c1C)C(=O)N2` gave a CHI of 73. In the case of `Cc1[nH]c(/C=C2\C(=O)Nc3ccc(C(=O)N[C@@H](Cc4ccccc4)C(=O)O)cc32)c(C)c1C(=O)N[C@@H](Cc1ccccc1)C(=O)O`, the CHI is reported as 70. Compound `CCOC(=O)c1c(C)[nH]c(/C=C2\C(=O)Nc3ccc(C(=O)N[C@@H](Cc4ccccc4)C(=O)O)cc32)c1C` has a CHI of 86. Work on `CCN(CC)CCNC(=O)c1c(C)[nH]c(/C=C2\C(=O)Nc3ccc(F)cc32)c1C` [SUNITINIB] yielded a CHI of 51. Compound `COC(=O)[C@H](Cc1ccccc1)NC(=O)c1c(C)[nH]c(/C=C2\C(=O)Nc3ccc(C(=O)O)cc32)c1C` has a CHI of 73. `COC(=O)[C@H](Cc1ccccc1)NC(=O)c1ccc2c(c1)/C(=C/c1[nH]c(C)c(C(=O)N[C@@H](Cc3ccccc3)C(=O)O)c1C)C(=O)N2` showed a CHI of 80.

System: not given
Conditions: buffer, pH 10.5
`COC(=O)[C@H](Cc1ccccc1)NC(=O)c1ccc2c(c1)/C(=C/c1[nH]c(C)c(C(=O)O)c1C)C(=O)N2` showed a CHI of 47. `Cc1[nH]c(/C=C2\C(=O)Nc3ccc(C(=O)N[C@@H](Cc4ccccc4)C(=O)O)cc32)c(C)c1C(=O)N[C@@H](Cc1ccccc1)C(=O)O` gave a CHI of 36. In the case of `CCOC(=O)c1c(C)[nH]c(/C=C2\C(=O)Nc3ccc(C(=O)N[C@@H](Cc4ccccc4)C(=O)O)cc32)c1C`, the CHI is reported as 58. Work on `COC(=O)[C@H](Cc1ccccc1)NC(=O)c1c(C)[nH]c(/C=C2\C(=O)Nc3ccc(C(=O)O)cc32)c1C` yielded a CHI of 49. For `COC(=O)[C@H](Cc1ccccc1)NC(=O)c1ccc2c(c1)/C(=C/c1[nH]c(C)c(C(=O)N[C@@H](Cc3ccccc3)C(=O)O)c1C)C(=O)N2`, the CHI was 57.

Source: ChEMBL document CHEMBL4190404, “Synthesis and characterization of amino acid substituted sunitinib analogues for the treatment of AML” (Bioorg Med Chem Lett, 2018)
